The subject of data set [1] is HEK239 cells. The data set can be described thus: Human cell toxicity assay. The class given is cell-based. As to conditions: MTT, 48 h, 32 and 3.2 µg ml−1, duplicate wells; three biologically independent replicates. The method in brief: (§1)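 Cells grown in DMEM with 10% FBS, penicillin–streptomycin, glutamine and nonessential amino acids, and seeded in exponential phase at 5,000 per well, 37 °C, 5% CO2. Compound added from a DMSO stock in phenol red-free DMEM (final DMSO 0.5% or 0.05%). Vehicle sets 100% viability; camptothecin 40 µg ml−1 sets 0%. MTT added for 4 h, solubilized overnight, A570 read, normalized to percentage survival.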

Data set [2] concerns S. aureus SH1000. Nature of the data set: MIC assay. The class given is cell-based, Staphylococcus aureus.
The target in data set [3] is S. aureus ClpX (Staphylococcus aureus, UniProt Q2FXQ7). Nature of the data set: Isothermal titration calorimetry. As to conditions: 25 °C, ~30 μM His-ClpX, ~300 μM ligand. The class given is binding. A general note: ITC needs no label: the signal is the heat of the interaction.
The subject of data set [4] is S. aureus SH1000. Nature of the data set: Mutant isolation by direct plating. The class given is cell-based, Staphylococcus aureus. Conditions: 8× MIC, ~1 × 10^7 cells per ml, LB, 30 °C, overnight.
The test system of data set [5] is HeLa cells. Nature of the data set: Human cell toxicity assay. The class given is cell-based. Conditions: MTT, 48 h, 32 and 3.2 µg ml−1, duplicate wells; three biologically independent replicates. The method in brief:
as §1

Non-standard residues stand in square brackets, D forms with d. No end group written: not given here.

S. aureus ClpX, sequence (Q2FXQ7 whole entry): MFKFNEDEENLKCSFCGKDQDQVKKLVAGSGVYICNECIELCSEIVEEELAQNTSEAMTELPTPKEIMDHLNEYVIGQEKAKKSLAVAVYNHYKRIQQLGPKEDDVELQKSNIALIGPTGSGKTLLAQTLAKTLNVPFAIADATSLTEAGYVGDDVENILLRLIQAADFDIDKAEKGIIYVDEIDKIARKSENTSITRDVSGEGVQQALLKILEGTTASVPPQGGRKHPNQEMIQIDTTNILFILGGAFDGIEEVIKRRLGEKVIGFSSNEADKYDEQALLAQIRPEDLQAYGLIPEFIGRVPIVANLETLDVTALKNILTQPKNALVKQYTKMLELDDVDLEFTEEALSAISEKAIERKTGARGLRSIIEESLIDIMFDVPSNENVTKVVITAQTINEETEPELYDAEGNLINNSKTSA

As for “[dT]PFYL (also: lariat or depsi (positions not given here)) [synBNP 27, trigintamicin]”, the “human cell toxicity (in words)” value in data set [1] and in data set [5] was “human cell cytotoxicity” throughout. In addition, the “antibiotic activity after shifting the assay conditions to 37 °C (in words)” value in data set [2] (S. aureus, 37 °C instead of 30 °C) is “abolished”. In data set [2] (resolved trigintamicin isomers after resynthesis, 30 °C), the “antibiotic activity against S. aureus (in words)” value is given as “showing antibiotic activity”. Besides, the “binding to ClpX by ITC (in words)” value in data set [3] is given as “bound ClpX”. The “resistant mutants by direct plating” value in data set [4] is listed as “generated resistant mutants”.

The values above are taken from publication PMC12818350 (Nature Biotechnology, 2025).
